Shown is part of a subset that was picked to be rich in hits.
Lung fibro prol: antiproliferative effect on LL 47 fibroblasts – human, LL 47 cells, CellTiter-Glo luminescence, primary screen. LL 47 human lung fibroblast viability, ATP luminescence; active compounds read low. viability, % at 10 µM. actives 1.1% (n = 85,000);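 active = viability at or below 50% in the single dose screen; inactive = viability above 50%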;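 also: compound exposure lasted 72 h before the ATP readout; 100% = median luminescence of untreated cell-only wells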
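Test system: LL 47 human lung fibroblasts; Quantity: 1,150 cells/well; Buffer or medium: IMEM plus 15% FBS; Dosing: tenfold compound dosing solution, DMSO at 0.1%; Timing: overnight cell rest, 72 h compound treatment at 37 °C; Detection: ATP-based CellTiter-Glo luminescent readout; Read-out basis: viability percentage against median untreated-cell control; Controls: cell-only wells, no compound.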
HCT116 bCat-KO: primary screen for growth suppressors in beta-catenin knockout HCT116 cells (colon tumor, human); HCT116 beta-catenin knockout viability, CellTiter-Glo, 60 h; active compounds read low; viability, % at 10 µM; actives 1.5% (n = 140,000); AID 818, 2007;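 active = viability at or under a set limit, the compound median less 4 SD, cut at about 6% in these data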;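 also: 0% = Hyamine 1622 control at 20 µM and 100% = untreated cell control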
HUVEC prolif 384: inhibitors of HUVEC proliferation, primary screen, cell-based, 384-well; CellTiter-Glo luminescence, 72 h; active compounds read low; viability, % at 10 µM (by protocol); actives 1.1% (n = 86,000); AID 648, 2007;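 active = viability at or below 30%; inactive = viability above 30%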;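 also: 100% = median luminescence of DMSO-only cell control wells on each plate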
HCT116 PTEN-null: growth suppression of PTEN-null HCT116, primary screen, cell-based, CellTiter-Glo; AID 827, 2007; viability, % at 10 µM; actives 1.2% (n = 140,000); HCT116 PTEN-null viability, 60 h; active compounds read low;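 active = viability at or below a set limit, 4 SD under the median of all tested compounds, cut at about 3.7% in these data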;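 also: PTEN knockout HCT116 line with beta catenin targeted HCT116 as companion control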
H69AR inhibit: proliferation blockers of H69AR lung cancer cells, primary screen, cell-based, human, 86K library; AID 598, 2007; viability, % at 10 µM; H69AR lung tumor viability, ATP luminescence, 72 h; active compounds read low; actives 6% (n = 85,000);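 active = viability at or below 40%; inactive = viability above 40%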;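 also: multidrug resistant small cell line overexpressing MRP-1 efflux transporter; 100% = mean luminescence of untreated control wells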
* marks the source's active call; other numbers are inactive results.

Screening Cc1cc(NC(=O)c2cnn3c(C(F)F)cc(-c4ccccc4)nc23)no1 returned Lung fibro prol 89.6, HCT116 bCat-KO 94.9, HUVEC prolif 384 76.5, HCT116 PTEN-null 82.7 and H69AR inhibit 24.6*.
CCOC(=O)c1nn(-c2ccc(OC)cc2)c(=O)c2c(NC(=O)c3ccco3)scc12 was read as Lung fibro prol 109.9, HUVEC prolif 384 96.7 and H69AR inhibit 90.0.
For O=C(CCSc1ccc(Cl)cc1)NC12CC3CC(CC(C3)C1)C2 the results were HCT116 bCat-KO 71.3 and HCT116 PTEN-null 58.9.
Screening Cn1c(NCc2cccs2)nc2ccccc21 returned Lung fibro prol 94.0, HCT116 bCat-KO 82.7, HUVEC prolif 384 82.1, HCT116 PTEN-null 97.0 and H69AR inhibit 92.9.
Screening CCc1nc(Nc2ccncc2)c2oc3ccccc3c2n1 returned Lung fibro prol 58.1, HCT116 bCat-KO 2.0*, HUVEC prolif 384 99.0, HCT116 PTEN-null 1.7* and H69AR inhibit 96.8.
For CCOc1ccc(C(=O)Nc2cc(-c3nc4ccccc4[nH]3)ccc2Cl)cc1[N+](=O)[O-] the results were HCT116 bCat-KO 1.2* and HCT116 PTEN-null 1.2*.
`Cn1c(=O)n(C)c2cc(NC(=O)CCl)ccc21` gave Lung fibro prol 41.9*, HCT116 bCat-KO 8.1, HUVEC prolif 384 54.4, HCT116 PTEN-null 5.2 and H69AR inhibit 1.5*.
For Cc1ccc(NC(=O)c2cc(-c3cccs3)on2)cc1 the results were Lung fibro prol 110.0, HCT116 bCat-KO 100.0, HUVEC prolif 384 106.3, HCT116 PTEN-null 100.2 and H69AR inhibit 95.0.
`CCC(=O)NC(c1ccccc1OC)c1ccc2cccnc2c1O` (stereo not drawn) gave Lung fibro prol 11.5*, HCT116 bCat-KO 3.9*, HUVEC prolif 384 4.1*, HCT116 PTEN-null 2.7* and H69AR inhibit 1.8*.
`O=c1c2c3nc4ccccc4nc3n(/N=C/c3ccco3)c2ncn1CCC1=CCCCC1` gave Lung fibro prol 96.7, HUVEC prolif 384 28.7* and H69AR inhibit 73.8.
For Cc1cc(NC(=O)CSc2cn(CCNC(=O)c3ccc(Cl)cc3)c3ccccc23)no1 the results were Lung fibro prol 101.1, HCT116 bCat-KO 44.8, HUVEC prolif 384 82.9, HCT116 PTEN-null 40.1 and H69AR inhibit 83.7.
O=[N+]([O-])c1cccc(N/N=C/c2cccc3ccccc23)c1 was read as HCT116 bCat-KO 72.5 and HCT116 PTEN-null 66.9.
`COc1cc(C(=O)Nc2ccc(S(=O)(=O)N(C)c3ccccc3)cc2)cc(OC)c1OC` gave HCT116 bCat-KO 81.5 and HCT116 PTEN-null 84.5.
Cn1c(SCC(=O)N2c3ccccc3Sc3ccccc32)nc2ccccc21 was read as HCT116 bCat-KO 82.1 and HCT116 PTEN-null 73.8.
For CC(C)C(=O)Nc1ccc(S(=O)(=O)Nc2nccc(/C=C/c3ccccc3)n2)cc1 the results were HCT116 bCat-KO 92.7 and HCT116 PTEN-null 103.3.
COc1cccc(OCc2nc3ccccc3[nH]2)c1 was read as Lung fibro prol 92.3, HCT116 bCat-KO 95.3, HUVEC prolif 384 90.6, HCT116 PTEN-null 78.0 and H69AR inhibit 77.0.
Screening OC(COC(c1ccc(Cl)cc1)c1ccc(Cl)cc1)CN1CCc2ccccc2C1 (stereo not drawn) returned HCT116 bCat-KO 62.2 and HCT116 PTEN-null 55.9.
Screening Cc1ccc(NC2=CC(=O)C(=O)c3ccccc32)cc1 returned Lung fibro prol 7.3*, HCT116 bCat-KO 1.2*, HUVEC prolif 384 6.5*, HCT116 PTEN-null 0.6* and H69AR inhibit 3.4*.
Screening CCOc1ccc(-c2nc(N)ncc2-c2ccc(OC)cc2)c(O)c1 returned HCT116 bCat-KO 89.1 and HCT116 PTEN-null 87.1.
For Cc1ccc2nc(NC(=O)c3cccc(-c4cc5ccccc5oc4=O)c3)sc2c1 the results were HCT116 bCat-KO 3.0* and HCT116 PTEN-null 2.2*.
Cc1ccc(-c2[nH]nc(N)c2N=Nc2ccccc2C)cc1 was read as HCT116 bCat-KO 3.1* and HCT116 PTEN-null 5.3.
For CCOc1ccc(CN2CCN(c3cc(C)nc4c5c(C)cc(C)nc5nn34)CC2)cc1 the results were Lung fibro prol 94.0, HCT116 bCat-KO 92.4, HUVEC prolif 384 86.8, HCT116 PTEN-null 94.6 and H69AR inhibit 31.6*.
For CC(C)(C)C(=O)Cn1c(=N)n(Cc2ccccc2Cl)c2ccccc21 the results were Lung fibro prol 95.1, HCT116 bCat-KO 87.1, HUVEC prolif 384 116.3, HCT116 PTEN-null 87.9 and H69AR inhibit 73.0.
For Nc1ccc(N2CCCCC2)cc1N1CCCCC1 the results were HCT116 bCat-KO 3.2* and HCT116 PTEN-null 2.5*.
Screening CCOC(=O)c1cnc(-n2nc(C)cc2C)nc1NC1CCCCC1 returned HCT116 bCat-KO 1.9*, HUVEC prolif 384 31.8, HCT116 PTEN-null 2.1* and H69AR inhibit 1.1*.
For COc1ccc2[nH]c(C)c(CCN(Cc3cccs3)C(=S)Nc3ccc(F)cc3)c2c1 the results were Lung fibro prol 100.3, HCT116 bCat-KO 61.5, HUVEC prolif 384 87.8, HCT116 PTEN-null 63.2 and H69AR inhibit 37.0*.
For CC(=O)Nc1sc(NC(=O)c2ccccc2)nc1-c1cccs1 the results were Lung fibro prol 106.9, HCT116 bCat-KO 105.4, HUVEC prolif 384 96.8, HCT116 PTEN-null 90.3 and H69AR inhibit 54.8.
Screening CCCc1nc(SCC(=O)N2CCC(Cc3ccccc3)CC2)c2c(=O)n(C)c(=O)n(C)c2n1 returned Lung fibro prol 105.4, HCT116 bCat-KO 7.5, HUVEC prolif 384 3.2*, HCT116 PTEN-null 1.4* and H69AR inhibit 41.6.
Screening COc1cccc(Oc2cn[nH]c2-c2ccc(O)cc2O)c1 returned Lung fibro prol 87.1, HCT116 bCat-KO 93.9, HUVEC prolif 384 83.8, HCT116 PTEN-null 92.5 and H69AR inhibit 73.2.
Screening C=CCn1c(SCC(=O)Nc2sccc2C(N)=O)nc2sc(CC)cc2c1=O returned Lung fibro prol 85.5, HCT116 bCat-KO 70.7, HUVEC prolif 384 73.1, HCT116 PTEN-null 74.5 and H69AR inhibit 39.8*.
`CC(C)COC(=O)C1C(=O)CC(C)(O)C(C(=O)OCC(C)C)C1c1cccnc1` (stereo not drawn) gave Lung fibro prol 98.3, HCT116 bCat-KO 74.7, HUVEC prolif 384 94.3, HCT116 PTEN-null 86.5 and H69AR inhibit 29.4*.
COc1ccc(C2N(C(=O)CN3CCOCC3)CCN2S(=O)(=O)c2ccccc2)cc1 (stereo not drawn) was read as HCT116 bCat-KO 81.1, HUVEC prolif 384 87.2, HCT116 PTEN-null 92.9 and H69AR inhibit 22.0*.
Screening CCCc1cc2c(=O)c(-c3ccc4c(c3)OCCO4)coc2cc1OC(=O)c1ccco1 returned Lung fibro prol 86.4, HCT116 bCat-KO 71.8, HUVEC prolif 384 73.7, HCT116 PTEN-null 71.6 and H69AR inhibit 39.9*.

Source: PubChem
